Assay results gathered from unrelated publications.
Lines come from different studies, so protocols differ.
Target: Cyclin-dependent kinase-like 5 (CDKL5, Homo sapiens, UniProt O76039)
One construct used (O76039 1-960): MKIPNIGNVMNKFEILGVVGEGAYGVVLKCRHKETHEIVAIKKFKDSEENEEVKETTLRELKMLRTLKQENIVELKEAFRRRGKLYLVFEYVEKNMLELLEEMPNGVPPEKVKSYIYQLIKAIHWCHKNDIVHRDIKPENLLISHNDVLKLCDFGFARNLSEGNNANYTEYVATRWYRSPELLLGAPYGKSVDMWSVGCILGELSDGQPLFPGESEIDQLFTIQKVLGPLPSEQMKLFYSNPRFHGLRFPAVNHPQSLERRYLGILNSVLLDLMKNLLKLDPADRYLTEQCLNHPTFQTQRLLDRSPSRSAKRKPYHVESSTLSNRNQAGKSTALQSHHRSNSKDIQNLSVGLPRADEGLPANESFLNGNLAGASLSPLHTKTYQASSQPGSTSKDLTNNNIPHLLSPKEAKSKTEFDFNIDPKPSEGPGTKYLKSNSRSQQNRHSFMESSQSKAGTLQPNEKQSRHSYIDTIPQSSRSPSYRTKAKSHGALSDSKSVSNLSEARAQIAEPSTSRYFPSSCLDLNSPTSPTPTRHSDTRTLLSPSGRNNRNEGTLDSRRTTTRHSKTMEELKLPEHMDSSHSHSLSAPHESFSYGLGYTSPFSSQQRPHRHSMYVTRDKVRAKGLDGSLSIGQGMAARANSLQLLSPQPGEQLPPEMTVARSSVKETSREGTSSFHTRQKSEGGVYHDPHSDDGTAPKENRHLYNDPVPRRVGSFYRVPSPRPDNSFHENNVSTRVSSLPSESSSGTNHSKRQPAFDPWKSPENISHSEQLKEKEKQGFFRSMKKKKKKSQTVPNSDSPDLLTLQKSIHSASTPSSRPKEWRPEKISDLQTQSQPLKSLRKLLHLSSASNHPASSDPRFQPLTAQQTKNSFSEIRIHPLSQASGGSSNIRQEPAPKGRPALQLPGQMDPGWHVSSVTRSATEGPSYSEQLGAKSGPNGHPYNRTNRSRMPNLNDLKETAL

SMILES | assay | setting | remaining binding
C=CC(=O)N1CCC(C(=O)NCC(=O)N2CCN(c3nc(-c4cnc(N)nc4C(F)F)nc(N4CCOCC4)n3)CC2)CC1 | binding, competition with immobilised ligand | 1 µM | 100%
Cc1nccc(COC(=O)N2C[C@@H]3[C@@H](CNC(=O)c4ccc5[nH]nnc5c4)[C@@H]3C2)n1 | cell-free assay, competition with immobilised ligand | 1 µM | 87%
COc1cnc(Nc2cccc(S(N)(=O)=O)c2)nc1N1CCN(c2ccccc2)C(=O)C1 | binding, competition with immobilised ligand | 1 µM | 100%
O=C(NCCCN1CCOCC1)c1ccc(Nc2nccc(-c3cc4ccccc4s3)n2)cc1 | binding, competition with immobilised ligand | 1 µM | 40%
CS(=O)(=O)N1CCCC(NC(=O)[C@H](CCC2CCCCC2)NC(=O)c2ccc(CNc3ncnc4c3nnn4-c3ccccc3)cc2)C1 (stereo partly drawn) | cell-free assay, competition with immobilised ligand | 0.1 µM | 100%
O=C(NCC1CCOCC1)c1n[nH]cc1NC(=O)c1c(F)cccc1F | binding, competition with immobilised ligand | 1 µM | 30%
CCN1CCN(Cc2ccc(C(=O)Nc3ccc(C)c(Oc4ccc5c(c4)CC(=O)N5)c3)cc2C(F)(F)F)CC1 | binding, competition with immobilised ligand | 1 µM | 100%
CN(C)c1nccc(-c2cnc3ncccn23)n1 | binding | 1 µM | 88%
CCCCN(CCCC)C(=O)CN1C[C@H](c2cc(OC)c3c(c2)OCO3)[C@@H](C(=O)O)[C@@H]1CC(C)(C)CCC | cell-free assay, competition with immobilised ligand | 1 µM | 71.4%
O=C(c1ccc(Nc2ncc(Cl)c(-c3ccc(Cl)s3)n2)cc1)N1CCC(N2CCCC2)CC1 | binding, competition with immobilised ligand | 1 µM | 26%
CC(=O)Nc1c(C(C)=O)c(=O)n(C)c2nc(-c3ccc(Cl)cc3Cl)c(-c3ccc(Cl)cc3)cc12 | cell-free assay, competition with immobilised ligand | 1 µM | 100%
F[C@@H]1CCN(c2nccc(-c3cnn4ncccc34)n2)C1 | binding | 1 µM | 100%
O=C(c1ccc(Nc2nccc(-c3cc4ccccc4s3)n2)cc1)N1CCC(N2CCCC2)CC1 | binding, competition with immobilised ligand | 1 µM | 91%
C[C@H]1CCN(c2nccc(-c3cnn4ncccc34)n2)C1 | binding | 1 µM | 100%
C[C@@H](c1cccc(C#N)c1)n1cc(Cl)cc(C(N)=O)c1=N | binding, competition with immobilised ligand | 1 µM | 89%
N[C@@H]1CCN(c2nccc(-c3cnn4ncccc34)n2)C1 | binding | 1 µM | 100%
Nc1ncc2c(n1)-c1c([nH]c3ccc(C#CC4CC4)cc13)CCCC2 | binding, competition with immobilised ligand | 1 µM | 90%
COc1ccnn2ncc(-c3ccnc(N(C)C)n3)c12 | binding | 1 µM | 86%
COc1ncc2cc3ccccc3nc2c1C#N | binding, competition with immobilised ligand | 5 µM | 90%
CN(c1nccc(-c2cnn3ncccc23)n1)C1CC1 | binding | 1 µM | 100%
CCS(=O)(=O)c1cc2cc(C[C@](O)(CC(C)(C)c3ccc(F)cc3C(N)=O)C(F)(F)F)[nH]c2cn1 | cell-free assay, competition with immobilised ligand | 1 µM | 100%
